Assay [1] in a line: inhibitors of TNFa-induced NFkB p65 translocation, primary screen, imaging, HUVEC, MLSMR starter and 10KST1 sets (AID 438;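 active = inhibition above 20% together with a positive visual image hit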;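 note: compound added about 3h40 before a 20 min TNFalpha stimulation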;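 for inhibition: signal is the nuclear over cytoplasmic p65 intensity ratio per well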). The note with it: HUVEC TNFa-induced p65 nuclear translocation; cell count: measured here: nuclei count (cytotoxicity indicator), at 2.08 µM; inhibition: at 2 µM, stronger effect = higher value, 0% TNFa-plus-vehicle, 100% no-TNFa wells.
A short description of assay [2]: endothelial E-selectin expression blockers – imaging, HUVEC, immunofluorescence, MLSMR starter and 10KST1 sets, primary screen (AID 487;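 active = visually confirmed hit in the image check and inhibition above 20%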;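 for inhibition: signal is fraction of cell area covered by stained E-selectin grains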;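 for nuclei count: 100% = median nuclei count of all wells on the same plate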). To be noted: HUVEC TNFalpha-induced E-selectin immunofluorescence imaging, at 2 µM; inhibition: stronger effect = higher value; nuclei count: measured here: cell number, toxicity.
A short description of assay [3]: Primary imaging screen for DUSP6 inhibitors that restore phospho-Erk in transfected HeLa cells, chemical complementation (AID 609;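 active = compounds giving at least 50% inhibition in the cell-based MKP-3 phosphatase rescue imaging test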;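 for inhibition: phospho-Erk level distribution per well compared with pooled transfected vehicle control wells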). To be noted: HeLa MKP-3 transfected, phospho-Erk imaging KS statistic, at 10 µM, cells stimulated with TPA for 15 min.
Assay [4] has as its target Dual specificity protein phosphatase 6 (Homo sapiens) (UniProt Q16828). Described as above. To be noted: HeLa MKP-3 transfected, phospho-Erk imaging KS statistic; at 10 µM; stronger effect = higher value; cells stimulated with TPA for 15 min.
In assay [5] the target is Voltage-gated potassium channel subunit beta-2 (Rattus norvegicus) (UniProt P62483). The assay is described as follows: inhibitors of rat Kvbeta2 reductase activity – biochemical, NADPH fluorescence, primary screen (AID 622).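 Note: slope of raw intensity against log time taken from 70 to 1610 s.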 To be noted: recombinant KvBeta, 4-cyanobenzaldehyde reduction, at 10 µM, stronger effect = higher value.
Voltage-gated potassium channel subunit beta-2 (Rattus norvegicus), sequence (P62483 whole entry, looked up): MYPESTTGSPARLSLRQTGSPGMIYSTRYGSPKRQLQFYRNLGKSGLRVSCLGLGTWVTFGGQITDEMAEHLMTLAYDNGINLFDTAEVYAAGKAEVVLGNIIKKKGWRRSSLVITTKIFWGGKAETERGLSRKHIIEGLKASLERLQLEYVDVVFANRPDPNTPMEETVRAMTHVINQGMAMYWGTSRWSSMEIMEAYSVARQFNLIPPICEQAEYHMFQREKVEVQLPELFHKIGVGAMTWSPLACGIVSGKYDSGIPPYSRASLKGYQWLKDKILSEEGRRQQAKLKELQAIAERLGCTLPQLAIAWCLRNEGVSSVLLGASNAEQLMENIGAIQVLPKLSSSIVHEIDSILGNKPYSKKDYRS
Assay [6] shares this target. Put plainly: enhancers of rat Kvbeta2 NADPH turnover – biochemical, NADPH fluorescence, primary screen (AID 623;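 active = NADPH fluorescence slope more negative than the mean of all samples by about 3 SD, 99.7% confidence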;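 note: fluorescence intensity change per second fitted from 20 to 320 s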). To be noted: Recombinant KvBeta, NADPH fluorescence decrease slope, 10 min; at 10 µM; stronger effect = lower value.
Assay [7] deals with Alpha-2C adrenergic receptor (Homo sapiens) (UniProt P18825). The assay is described as follows: compounds altering alpha2C-coupled GIRK flux – cell-based, HEK293 alpha2C/GIRK1/2, thallium flux, primary screen (AID 624;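 active = fluorescence slope after compound addition differing from the mean of all screened samples at 99.7% confidence, in either direction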;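 note: slope of fluorescence ratio to pre-addition baseline per second over 15 to 24 s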). The note with it: thallium flux BTC fluorescence, at 10 µM, actives lie on both sides.
Alpha-2C adrenergic receptor (Homo sapiens), sequence (P18825 whole entry, looked up): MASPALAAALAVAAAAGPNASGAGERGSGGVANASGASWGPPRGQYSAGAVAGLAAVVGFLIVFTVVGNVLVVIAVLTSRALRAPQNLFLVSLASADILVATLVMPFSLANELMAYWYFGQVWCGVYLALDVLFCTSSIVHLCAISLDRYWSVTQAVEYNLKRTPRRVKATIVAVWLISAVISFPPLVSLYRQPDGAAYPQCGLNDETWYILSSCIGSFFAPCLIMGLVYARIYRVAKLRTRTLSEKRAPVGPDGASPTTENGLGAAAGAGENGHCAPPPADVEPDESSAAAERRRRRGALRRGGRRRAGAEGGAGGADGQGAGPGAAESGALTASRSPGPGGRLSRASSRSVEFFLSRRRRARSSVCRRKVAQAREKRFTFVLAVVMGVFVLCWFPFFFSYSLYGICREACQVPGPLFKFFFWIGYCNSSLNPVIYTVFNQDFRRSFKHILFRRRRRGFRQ
Assay [8] is described as follows: inhibitors of larval lipid processing in zebrafish, primary screen, whole organism, PED6 fluorescence, gall bladder and intestine (AID 686;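 active = a full or partial loss of lipid-probe fluorescence in the fish gall bladder, intestine or both, judged by eye; inactive = no fluorescence loss, or compound toxic to the fish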;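 note: larvae 5 to 7 days old with five fish per well; signal comes from phospholipase A2 cleavage of quenched PED6 carried via bile; overnight exposure to compound and PED6 before scoring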). To be noted: Zebrafish larvae PED6 lipid processing, fluorescence scoring; screened at 20 µM (by protocol). In outline: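 Also added: quenched phospholipase substrate PED6, 100 nM final, ingested by larvae; System: zebrafish larvae, 5-7 d; Quantity: 5 larvae per well; Compound: 20 µM single dose; Schedule: overnight compound and PED6 incubation; Read-out: visual per-well fluorescence inhibition score; Measured by: By-eye fluorescence microscopy; Medium: E3.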

A short description of assay [9]: loss of swimming-algae plug formation – whole organism, Chlamydomonas reinhardtii, WT vs cilia-less mutant, absorbance, 96-well, primary screen (AID 463189;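 active = inhibition at or above 50% relative to wild type and mutant plate controls; inactive = inhibition below 50%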;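 note: 0% = wild type cc124 cells in DMSO and 100% = ciliumless bld1 mutant cells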). The note with it: Chlamydomonas reinhardtii gravitaxis, OD600 absorbance, 2 days; at 10 µM; stronger effect = higher value.
The mark [10] stands for this setting: measured here: cell density z-score.
Where [11] appears, read: measured here: nuclear c-Myc green intensity z-score.
[12] abbreviates: measured here: nuclear pErk red intensity z-score, stronger effect = higher value.

As a reminder, the inhibition is the relative decrease from the control value, in per cent.

Molecules are shown by their SMILES. Calls of active or inactive are those of the source.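 Rule for the calls, unless noted: active = fluorescence slope higher than the sample average by over 3 SD (cut at about -0.22 in these data, passing the limit was not always enough); inactive = the rest.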

Dual specificity protein phosphatase 6 (Homo sapiens), sequence (Q16828 whole entry, looked up): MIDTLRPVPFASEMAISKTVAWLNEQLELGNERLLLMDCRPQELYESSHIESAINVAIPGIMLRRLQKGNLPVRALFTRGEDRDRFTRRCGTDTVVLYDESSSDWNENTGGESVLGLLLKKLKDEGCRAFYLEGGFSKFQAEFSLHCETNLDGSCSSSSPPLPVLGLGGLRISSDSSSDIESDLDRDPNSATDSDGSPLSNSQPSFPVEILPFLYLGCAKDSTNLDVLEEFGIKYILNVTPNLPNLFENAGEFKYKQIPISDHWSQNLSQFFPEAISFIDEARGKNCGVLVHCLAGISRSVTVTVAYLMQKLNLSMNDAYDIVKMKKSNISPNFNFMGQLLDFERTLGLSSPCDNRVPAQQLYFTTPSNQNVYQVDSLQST

As to `CCOC(=O)c1c(NC(=O)CCN2CCOCC2)sc2c1CC(C)(C)OC2`, the cell count in [1] stood at 658. Moreover, the inhibition was -8.1% (inactive) in assay [1], -45.3% (inactive) in assay [2], -7.28% (inactive) in assay [4] and -12.8% (inactive) in [9]. Further, the nuclei count in assay [2] worked out at 163%. Further, the values for the z-score in assay [3] (setting [10]), in assay [3] (setting [11]) and in [3] (setting [12]) were 0.476, 1.14 and 0.27, respectively. The fluorescence slope in assay [5] was -0.422 (inactive). For the same molecule, the NADPH fluorescence slope in assay [6] was -3e-05 (inactive). The slope in [7] is 0.00607 (inactive). Besides, the molecule was called inactive in assay [8].
As to `O=C(O)c1nsc(Cl)c1Cl`, the cell count in [1] worked out at 628. Moreover, the inhibition in assay [1] is -18.8% (inactive); in [2] it was 39.2% (inactive); in assay [4], -6.06% (inactive); in assay [9], 6.17% (inactive). Also, the nuclei count in assay [2] came out at 170%. Further, the z-score in assay [3] (setting [10]) is -0.315; in assay [3] (setting [11]), -1.86; in assay [3] (setting [12]), 0.801. Also, the fluorescence slope in [5] is -0.386 (inactive). Further, the NADPH fluorescence slope in [6] was -3.3e-06 (inactive). In addition, the slope in [7] was 0.00603 (inactive). Moreover, the outcome in [8] was inactive.
`C=CCOc1nc2c(c(=O)n(C)c(=O)n2C)n1Cc1ccccc1Cl`: the cell count in assay [1] is 617. Further, the inhibition in [1] was 0.6% (inactive); in assay [2], 39.7% (inactive); in [4], 16.8% (inactive); in [9], 1.08% (inactive). In addition, the nuclei count in assay [2] came out at 155%. The z-score in [3] (setting [10]) was -1.51; in assay [3] (setting [11]) it was -0.0292; in [3] (setting [12]) it was 0.274. Further, the fluorescence slope in assay [5] is -0.515 (inactive). The NADPH fluorescence slope in [6] is -0.000108 (inactive). For the same molecule, the slope in assay [7] was 0.0054 (inactive). Further, the molecule was called inactive in assay [8].
Take `O=C1CCC(=O)N1CNc1ccccn1`: the cell count in assay [1] was 493. The inhibition is -5% (inactive) in assay [1], -53.8% (inactive) in assay [2], 7.93% (inactive) in assay [4] and 23.2% (inactive) in [9]. For the same molecule, the nuclei count in assay [2] turned out to be 99.7%. For the same molecule, the z-score in assay [3] (setting [10]) was -0.594; in [3] (setting [11]), -0.186; in assay [3] (setting [12]), -0.375. The fluorescence slope in assay [5] was -0.495 (inactive). In addition, the NADPH fluorescence slope in assay [6] was -5.8e-05 (inactive). Moreover, the slope in assay [7] is 0.00525 (inactive). Further, in assay [8], the molecule was classed as inactive.
As for `Cc1cc(C)n(CC(=O)n2nc(C)cc2C)n1`, the cell count in assay [1] came out at 519. The inhibition in [1] was -6.2% (inactive); in assay [2], -24.6% (inactive); in assay [4] it was 5.95% (inactive); in assay [9] it was 15% (inactive). The molecule also returned a nuclei count in [2] of 81.7%. For the same molecule, the z-score was found to be 0.222 in [3] (setting [10]), 0.17 in [3] (setting [11]) and 0.394 in assay [3] (setting [12]). Moreover, the fluorescence slope in assay [5] is -0.492 (inactive). Besides, the NADPH fluorescence slope in [6] is -2.9e-05 (inactive). Moreover, the slope in assay [7] was 0.00514 (inactive). The molecule was classed as inactive in [8].
For `CCOc1ccc(C2=Nn3c(nnc3-c3ccccn3)SC2)cc1`, in [1], the cell count amounted to 493. Also, the inhibition in assay [1] is 1.1% (inactive); in assay [2] it was -197% (inactive); in assay [4], -13.3% (inactive); in [9], 0.114% (inactive). The nuclei count in assay [2] worked out at 107%. Moreover, the figures for the z-score in assay [3] (setting [10]), in assay [3] (setting [11]) and in assay [3] (setting [12]) were 1.13, -0.317 and 0.587, respectively. In assay [5], the fluorescence slope was -0.467 (inactive). Moreover, in [6], the NADPH fluorescence slope is -3.6e-05 (inactive). The slope in assay [7] was 0.00617 (inactive). Moreover, the outcome in [8] was inactive.
Consider `C=COC(=O)CSc1nc(-c2cccs2)ccc1C#N`, for which the cell count in assay [1] turned out to be 659. The inhibition in assay [1] was -10.8% (inactive); in assay [2] it was -26.9% (inactive); in assay [4] it was -5.62% (inactive); in assay [9], 8.37% (inactive). This molecule also showed a nuclei count in [2] of 152%. Moreover, the z-score was -1.42 in assay [3] (setting [10]), 1.7 in [3] (setting [11]) and 0.138 in assay [3] (setting [12]). Moreover, the fluorescence slope in [5] was -0.385 (inactive). The NADPH fluorescence slope in [6] was -2.3e-06 (inactive). The slope in [7] is 0.0065 (inactive). The outcome in assay [8] was inactive.
As to `COc1ccc(CCCNC(=O)CC#N)cc1OC`, the cell count in assay [1] is 652. The inhibition in [1] was -3.9% (inactive); in [2], -14.5% (inactive); in assay [4], 17% (inactive); in assay [9] it was 10.9% (inactive). For the same molecule, the nuclei count in [2] was 185%. Besides, the z-score in assay [3] (setting [10]) is -0.133; in [3] (setting [11]) it was 0.521; in [3] (setting [12]), -0.241. Further, the fluorescence slope in [5] was -0.512 (inactive). Also, the NADPH fluorescence slope in assay [6] is -4.5e-05 (inactive). For the same molecule, in [7], the slope is 0.00537 (inactive). In [8], the outcome was inactive.
Regarding `CC(=O)C1=C(O)C(=O)N(Cc2cccnc2)C1c1ccccc1Cl` (stereo unspecified), in assay [1], the cell count was found to be 645. The inhibition in assay [1] was -3.5% (inactive); in assay [2], -41.7% (inactive); in [4], 31.1% (inactive); in assay [9], 10.6% (inactive). Moreover, the nuclei count in assay [2] worked out at 140%. For the same molecule, the z-score in assay [3] (setting [10]) is 1.32; in assay [3] (setting [11]) it was -1.67; in assay [3] (setting [12]) it was -1.62. The fluorescence slope in assay [5] is -0.49 (inactive). Also, the NADPH fluorescence slope in [6] was -0.000254 (inactive). Further, in [7], the slope is 0.00582 (inactive). Further, in [8], the outcome was inactive.
As to `COc1ccc(OC)c(C2C(C(=O)c3ccco3)=C(O)C(=O)N2CCCN2CCOCC2)c1` (stereo unspecified), the cell count in assay [1] turned out to be 546. The inhibition is -4.5% (inactive) in assay [1], -85% (inactive) in assay [2], -0.674% (inactive) in [4] and 2.93% (inactive) in [9]. In [2], the nuclei count came to 159%. The z-score was -1.04 in assay [3] (setting [10]), 0.589 in [3] (setting [11]) and -0.634 in assay [3] (setting [12]). In addition, in assay [5], the fluorescence slope was -0.495 (inactive). Moreover, the NADPH fluorescence slope in [6] was -3.6e-05 (inactive). Also, the slope in [7] was 0.0072 (inactive). Also, the call in assay [8] was inactive.
Turning to `CCOC(=O)C1=C(CSc2nc3c(cc2C#N)CN(C)CC3)OC(N)=C(C#N)C1c1ccccc1` (stereo unspecified), the cell count in [1] came to 616. The inhibition in assay [1] is -8.1% (inactive); in assay [2], 28.8% (inactive); in assay [4], -5.62% (inactive); in assay [9] it was -1.09% (inactive). The same molecule came in with a nuclei count in assay [2] of 169%. In addition, the values for the z-score in assay [3] (setting [10]), in assay [3] (setting [11]) and in [3] (setting [12]) were 1.95, -0.602 and 0.371, respectively. Besides, the fluorescence slope in [5] is -0.384 (inactive). The NADPH fluorescence slope in assay [6] was -4.7e-05 (inactive). For the same molecule, in assay [7], the slope is 0.00325 (inactive). For the same molecule, the molecule was called inactive in assay [8].
Regarding `COc1cccc(-c2nc(NCc3ccco3)c3ccccc3n2)c1O`, the cell count in assay [1] worked out at 550. The inhibition in assay [1] was 3% (inactive); in assay [2], -7.1% (inactive); in assay [4] it was -10.5% (inactive); in assay [9], 14.5% (inactive). For the same molecule, the nuclei count in [2] amounted to 113%. In addition, the figures for the z-score in assay [3] (setting [10]), in assay [3] (setting [11]) and in assay [3] (setting [12]) were 0.234, 1.11 and 1.04, respectively. Further, the fluorescence slope in [5] is -0.282 (inactive). The NADPH fluorescence slope in assay [6] is -1.4e-05 (inactive). The slope in [7] is 0.00506 (inactive). Moreover, the molecule was called inactive in assay [8].
